# Laboratory results: ChEMBL document CHEMBL1152534, “Synthesis of oxalamide and triazine derivatives as a novel class of hybrid 4-aminoquinoline with potent antiplasmodial activity” (Bioorg Med Chem, 2009)
# Tests used:
# Plasmodium falciparum = assay: Antimalarial activity against chloroquine-sensitive Plasmodium falciparum 3D7 […] after 72 hrs by twofold serial dilution method; assay type: functional, organism-based
# How it was run: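 P. falciparum 3D7 erythrocyte culture, 2.5% cell suspension at 0.5% parasitaemia. Compounds were twofold serially diluted from 500 ng/mL (seven concentrations) in duplicate wells and incubated 72 h. Lysis buffer with SYBR Green I (Tris pH 7.5, EDTA, saponin, Triton X-100) was added, followed by 1 h at room temperature and a fluorescence read. IC50 from non-linear regression dose–response curves.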
# [1] = Selectivity index, ratio of CC50 for african green monkey (Cercopithecus aethiops) Vero cells to IC50 for chloroquine-sensitive Plasmodium falciparum 3D7; assay type: functional
# How it was run: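 SI is Vero CC50 divided by the antiplasmodial IC50. For CC50, Vero (C-1008) cells at 1 × 10⁴ cells/well were exposed to varying compound concentrations for 72 h with an MTT read-out. CC50 is the concentration killing 50% of cells.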
# Plasmodium yoelii [2] = assay: Antiplasmodial activity against Plasmodium yoelii infected in Swiss mice (Mus musculus) erythrocytes assessed as inhibition of beta-hematin formation after 16 hrs by fluorescence assay; assay type: functional, organism-based; details: in the assay text read “absorbance measurement at 400 nm” for “fluorescence assay”
# How it was run: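 Plasma came from P. yoelii-infected mouse blood at about 50% parasitemia, collected in citrate and centrifuged. The mix held 100 mM sodium acetate pH 5.1, 50 µL plasma and 100 µM hemin substrate in 1.0 mL, run in triplicate at 37 °C for 16 h with shaking. The pellet was dissolved in Tris-HCl pH 7.4 with 2.5% SDS. Absorbance at 400 nm; IC50 by non-linear regression.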
# Plasmodium yoelii [3] = assay: Antimalarial activity against chloroquine-resistant Plasmodium yoelii N67 infected in Swiss mice (Mus musculus) assessed as inhibition of parasitaemia at 50 mg/kg, intraperitoneally administered daily for 4 days measured on day 4 post-infection; assay type: functional; details: for inhibition in vivo at 50 mg/kg: N67, ip, 96 h, route intraperitoneal
# How it was run: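 Swiss mice were inoculated with 1 × 10⁶ P. yoelii N-67 parasitized RBC on day 0. Groups of five received compound as an aqueous suspension with a few drops of Tween 80, at 50 mg/kg/day intraperitoneally once daily from day 0 to 3. Parasitaemia was read from thin smears on day 4, with group-mean percent suppression against untreated controls.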
# Plasmodium yoelii [4] = assay: Antimalarial activity against chloroquine-resistant Plasmodium yoelii N67 infected in Swiss mice (Mus musculus) assessed as inhibition of parasitaemia at 10 mg/kg, perorally administered for 4 days measured on day 4 post-infection; assay type: functional; details: N67, 96 h, route oral
# How it was run: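 Swiss mice were inoculated with 1 × 10⁶ P. yoelii N-67 parasitized RBC on day 0. Groups of five were dosed with chloroquine orally at 10 mg/kg once daily from day 0 to 3. Parasitaemia was read from thin blood smears on day 4, and percent suppression was calculated from the group mean against untreated controls.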
# [5] = Plasmodium falciparum, 3D7, Vero, 72 h, read-out: IC50
SMILES,IC50 (Plasmodium falciparum; [5]) [mg/L],"IC50 (Plasmodium yoelii [2]; Plasmodium yoelii, 16 h) [mg/L]",IC50 (Plasmodium falciparum; vero),Ratio CC50/IC50 [1],also measured
CN(C)CCNC(=O)C(=O)NCCCNc1ccnc2cc(Cl)ccc12,0.0264,7.98,–,2527.65,inhibition in vivo at 50 mg/kg (Plasmodium yoelii [3]): 70.5%
CN1CCN(c2nc(NCCNc3ccnc4cc(Cl)ccc34)nc(N3CCOCC3)n2)CC1,0.01,6.19,–,4692.08,Activity (Plasmodium yoelii [3]): Toxic
O=C(NCCCN1CCOCC1)C(=O)N1CCN(c2ccnc3cc(Cl)ccc23)CC1,–,–,Not Active,–,–
CN1CCN(c2nc(NCCNc3ccnc4cc(Cl)ccc34)nc(N3CCCCC3)n2)CC1,0.00788,9.1,–,958.12,Activity (Plasmodium yoelii [3]): Toxic
CCN(CC)CCCC(C)Nc1ccnc2cc(Cl)ccc12 (configuration not stated) [CHLOROQUINE],–,4.87,–,–,inhibition in vivo at 10 mg/kg (Plasmodium yoelii [4]): 99%
Cc1ccc(S(=O)(=O)n2cc(C(=O)C(=O)N3CCN(CCNc4ccnc5cc(Cl)ccc45)CC3)c3ccccc32)cc1,–,–,Not Active,–,–
CCCCNC(=O)C(=O)N1CCN(c2ccnc3cc(Cl)ccc23)CC1,–,–,Not Active,–,–
O=C(C(=O)N1CCN(CCNc2ccnc3cc(Cl)ccc23)CC1)c1c[nH]c2ccccc12,–,–,Not Active,–,–
O=C(NCCNc1ccnc2cc(Cl)ccc12)C(=O)NCCN1CCOCC1,0.0908,6.87,–,567.43,–
Clc1ccc2c(NCCNc3nc(NCCN4CCOCC4)nc(N4CCCCC4)n3)ccnc2c1,–,–,Not Active,–,–
O=C(C(=O)N1CCN(c2ccnc3cc(Cl)ccc23)CC1)c1c[nH]c2ccccc12,–,–,Not Active,–,–
CCN(CC)CCNC(=O)C(=O)N1CCN(c2ccnc3cc(Cl)ccc23)CC1,0.042,< 20,–,1183.41,–
O=C(NCCN1CCOCC1)C(=O)N1CCN(c2ccnc3cc(Cl)ccc23)CC1,–,–,Not Active,–,–
CN1CCN(c2nc(NCCCNc3ccnc4cc(Cl)ccc34)nc(N3CCOCC3)n2)CC1,0.0401,8.55,–,704.25,–
Clc1ccc2c(NCCCNc3nc(NCCCN4CCOCC4)nc(N4CCOCC4)n3)ccnc2c1,0.0521,8.6,–,706.15,–
CN(C)CCNC(=O)C(=O)NCCNc1ccnc2cc(Cl)ccc12,0.0316,11.1,–,383.03,–
Cn1cc(C(=O)C(=O)N2CCN(CCNc3ccnc4cc(Cl)ccc34)CC2)c2ccccc21,–,–,Not Active,–,–
O=C(NCCCNc1ccnc2cc(Cl)ccc12)C(=O)NCCCN1CCOCC1,0.0254,8.74,–,1625.52,inhibition in vivo at 50 mg/kg (Plasmodium yoelii [3]): 21.4%
O=C(NCCCN1CCOCC1)C(=O)NCCNc1ccnc2cc(Cl)ccc12,0.0313,7.18,–,1567.05,inhibition in vivo at 50 mg/kg (Plasmodium yoelii [3]): 43.6%
CCN(CC)CCNc1nc(NCCNc2ccnc3cc(Cl)ccc23)nc(N2CCCCC2)n1,0.0147,10.2,–,223.13,–
CC(C)(C)NC(=O)C(=O)N1CCN(CCNc2ccnc3cc(Cl)ccc23)CC1,–,–,Not Active,–,–
CCCCNC(=O)C(=O)N1CCN(CCNc2ccnc3cc(Cl)ccc23)CC1,–,–,Not Active,–,–
CN(C)CCNc1nc(NCCNc2ccnc3cc(Cl)ccc23)nc(N2CCOCC2)n1,0.0394,8.1,–,1291.71,–
Clc1ccc2c(NCCNc3nc(NCCN4CCOCC4)nc(N4CCOCC4)n3)ccnc2c1,0.0482,17.2,–,1176.4,–
Clc1ccc2c(NCCCNc3nc(NCCCN4CCOCC4)nc(N4CCCCC4)n3)ccnc2c1,0.00523,7.54,–,860.41,Activity (Plasmodium yoelii [3]): Toxic
CN1CCN(c2nc(NCCCNc3ccnc4cc(Cl)ccc34)nc(N3CCCCC3)n2)CC1,0.00913,7.45,–,530.2,–
CCN(CC)CCNc1nc(NCCCNc2ccnc3cc(Cl)ccc23)nc(N2CCCCC2)n1,0.00897,7.45,–,1011.15,–
O=C(NCCN1CCOCC1)C(=O)N1CCN(CCNc2ccnc3cc(Cl)ccc23)CC1,0.262,14.2,–,183.05,–
CCN(CC)CCNC(=O)C(=O)NCCNc1ccnc2cc(Cl)ccc12,0.0503,7.01,–,605.61,–
CN(C)CCNc1nc(NCCCNc2ccnc3cc(Cl)ccc23)nc(N2CCOCC2)n1,0.164,7.94,–,219.77,–

# Further lines, with some results ahead:
IC50 (Plasmodium falciparum; [5]) [mg/L],"IC50 (Plasmodium yoelii [2]; Plasmodium yoelii, 16 h) [mg/L]",IC50 (Plasmodium falciparum; vero),SMILES,Ratio CC50/IC50 [1],also measured
0.0179,8.72,–,Clc1ccc2c(NCCCNc3nc(NCCN4CCOCC4)nc(N4CCOCC4)n3)ccnc2c1,1017.32,–
–,–,Not Active,Cc1ccc(S(=O)(=O)n2cc(C(=O)C(=O)N3CCN(c4ccnc5cc(Cl)ccc45)CC3)c3ccccc32)cc1,–,–
0.0156,7.99,–,CCN(CC)CCNC(=O)C(=O)NCCCNc1ccnc2cc(Cl)ccc12,232.99,–
0.0656,7.79,–,Clc1ccc2c(NCCNc3nc(NCCCN4CCOCC4)nc(N4CCCCC4)n3)ccnc2c1,65.21,–
0.0156,8.19,–,CN(C)CCNc1nc(NCCCNc2ccnc3cc(Cl)ccc23)nc(N2CCCCC2)n1,330.11,–
–,–,Not Active,Clc1ccc2c(NCCCNc3nc(NCCN4CCOCC4)nc(N4CCCCC4)n3)ccnc2c1,–,–
0.0403,10.6,–,CCN(CC)CCNc1nc(NCCCNc2ccnc3cc(Cl)ccc23)nc(N2CCOCC2)n1,1068.32,–
0.0408,–,–,O=C(NCCCN1CCOCC1)C(=O)N1CCN(CCNc2ccnc3cc(Cl)ccc23)CC1,1221.84,IC50 (Plasmodium yoelii [2]): Not Active
–,–,Not Active,CN(C)CCNC(=O)C(=O)N1CCN(c2ccnc3cc(Cl)ccc23)CC1,–,–
0.0822,10.7,–,O=C(NCCCNc1ccnc2cc(Cl)ccc12)C(=O)NCCN1CCOCC1,191.82,–
0.0844,< 20,–,CN(C)CCNC(=O)C(=O)N1CCN(CCNc2ccnc3cc(Cl)ccc23)CC1,65,–
0.0798,–,–,CCN(CC)CCNC(=O)C(=O)N1CCN(CCNc2ccnc3cc(Cl)ccc23)CC1,194,IC50 (Plasmodium yoelii [2]): Not Active
0.0159,13.3,–,CN(C)CCNc1nc(NCCNc2ccnc3cc(Cl)ccc23)nc(N2CCCCC2)n1,1062.3,–
0.0222,8.58,–,Clc1ccc2c(NCCNc3nc(NCCCN4CCOCC4)nc(N4CCOCC4)n3)ccnc2c1,2405.86,–
0.233,6.76,–,CCCCNC(=O)C(=O)NCCNc1ccnc2cc(Cl)ccc12,18.88,–
–,–,Not Active,CC(C)(C)NC(=O)C(=O)N1CCN(c2ccnc3cc(Cl)ccc23)CC1,–,–
–,–,Not Active,Cn1cc(C(=O)C(=O)N2CCN(c3ccnc4cc(Cl)ccc34)CC2)c2ccccc21,–,–
0.233,15.7,–,CCCCNC(=O)C(=O)NCCCNc1ccnc2cc(Cl)ccc12,38.13,–
0.0297,9.42,–,CCN(CC)CCNc1nc(NCCNc2ccnc3cc(Cl)ccc23)nc(N2CCOCC2)n1,1663.75,–
